Published values of several laboratories.
Each line is one published result; the experiments were not run side by side.
Target: Megakaryocyte-associated tyrosine-protein kinase (MATK, Homo sapiens, UniProt P42679)
Sequence (P42679 1-507, as in one of the studies): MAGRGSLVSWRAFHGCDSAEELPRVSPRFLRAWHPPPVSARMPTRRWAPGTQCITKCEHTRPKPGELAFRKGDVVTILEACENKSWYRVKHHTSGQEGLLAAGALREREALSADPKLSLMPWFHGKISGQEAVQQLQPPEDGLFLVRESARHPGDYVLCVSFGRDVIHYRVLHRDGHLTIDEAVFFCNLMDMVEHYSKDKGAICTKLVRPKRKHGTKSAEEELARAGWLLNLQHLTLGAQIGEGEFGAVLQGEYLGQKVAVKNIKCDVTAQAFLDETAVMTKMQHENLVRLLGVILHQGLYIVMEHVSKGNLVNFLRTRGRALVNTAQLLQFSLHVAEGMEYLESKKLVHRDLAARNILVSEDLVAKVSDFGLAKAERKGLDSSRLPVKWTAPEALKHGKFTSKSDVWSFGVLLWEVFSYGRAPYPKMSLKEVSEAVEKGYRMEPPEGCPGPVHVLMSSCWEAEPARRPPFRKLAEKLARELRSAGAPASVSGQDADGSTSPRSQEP

Compound | effect on | method | concentration | remaining binding
CC1CCCN1c1nccc(-c2cnn3ncccc23)n1 (stereo not drawn) | binding | – | 1 µM | 100%
C[C@@H](c1cccc(C#N)c1)n1cc(Cl)cc(C(N)=O)c1=N | cell-free assay | competition with immobilised ligand | 1 µM | 100%
C[C@@H](c1ccc(-n2cnc3c(N)ncnc32)cc1)N1CCc2nn(C)c(Cc3ccccc3)c2C1=O | binding | competition with immobilised ligand | 0.1 µM | 69%
NS(=O)(=O)c1cc(NC(=O)C2(c3ccccc3Cl)CC2)ccc1Oc1cccc(Cl)c1 | cell-free assay | competition with immobilised ligand | 1 µM | 100%
c1cncc(-c2cccc(Nc3nccc(NC4CCCCC4)n3)c2)c1 | binding | competition with immobilised ligand | 10 µM | 71%
C=CC(=O)N1CCC(C(=O)NCC(=O)N2CCN(c3nc(-c4cnc(N)nc4C(F)F)nc(N4CCOCC4)n3)CC2)CC1 | binding | competition with immobilised ligand | 1 µM | 78%
O=C(NCCCN1CCOCC1)c1ccc(Nc2nccc(-c3cc4ccccc4s3)n2)cc1 | binding | competition with immobilised ligand | 1 µM | 55%
N[C@@H]1CCN(c2nccc(-c3cnn4ncccc34)n2)C1 | binding | – | 1 µM | 100%
O=C(c1ccc(Nc2ncc(Cl)c(-c3cc4ccccc4s3)n2)cc1)N1CCC(N2CCCC2)CC1 | binding | competition with immobilised ligand | 1 µM | 47%
CCN1CCN(Cc2ccc(C(=O)Nc3ccc(C)c(Oc4ccc5c(c4)CC(=O)N5)c3)cc2C(F)(F)F)CC1 | binding | competition with immobilised ligand | 1 µM | 100%
CS(=O)(=O)N1CCCC(NC(=O)[C@H](CCC2CCCCC2)NC(=O)c2ccc(CNc3ncnc4c3nnn4-c3ccccc3)cc2)C1 (stereo partly drawn) | cell-free assay | competition with immobilised ligand | 0.1 µM | 100%
COc1ccnn2ncc(-c3ccnc(N(C)C)n3)c12 | binding | – | 1 µM | 100%
NS(=O)(=O)c1cc(NC(=O)Cc2ccccc2)ccc1Oc1cccc(Cl)c1 | cell-free assay | competition with immobilised ligand | 1 µM | 68%
CN(C)c1nccc(-c2cnn3ncccc23)n1 | binding | – | 1 µM | 100%
Cc1cnc(Nc2ccc(C(=O)N3CCC(N4CCCC4)CC3)cc2)nc1-c1cc2ccccc2s1 | binding | competition with immobilised ligand | 1 µM | 30%
FC(F)(F)c1ccc2c(c1)nc(-c1cccnc1)n2C1CC1 | cell-free assay | competition with immobilised ligand | 1 µM | 100%
CN(CCCC(F)(F)F)c1nccc(-c2cnn3ncccc23)n1 | binding | – | 1 µM | 72%
CNC(=O)[C@@H]1CC[C@@H](n2c(-c3ccc4cnccc4c3)nc3ccc(C(=O)NCc4cccc(C(N)=O)c4)cc32)C1 | binding | competition with immobilised ligand | 1 µM | 100%
CN(C)c1ncc(F)c(-c2cnn3ncccc23)n1 | binding | – | 1 µM | 79%
O=C(N[C@H]1CCCCC/C=C\C2C[C@@]2(C(=O)O)NC(=O)[C@@H]2C[C@@H](Oc3ccncc3)CN2C1=O)OC1CCCC1 (stereo partly drawn) | binding | competition with immobilised ligand | 1 µM | 41%
O=C(NCC1CCOCC1)c1n[nH]cc1NC(=O)c1c(F)cccc1F | binding | competition with immobilised ligand | 1 µM | 79%
